This is an account of results in ChEMBL document CHEMBL1687738, “Effect of Candida glabrata FKS1 and FKS2 mutations on echinocandin sensitivity and kinetics of 1,3-beta-D-glucan synthase: implication for the existing susceptibility breakpoint” (Antimicrob Agents Chemother, 2009).

In general, pIC50 refers to the IC50 on a negative log10 scale, so that one unit is a factor of ten. The term IC50 denotes the concentration at which inhibition is half-maximal. As a reminder, the MIC is the lowest concentration that inhibits growth of the organism.

The target of test [1] is 1,3-beta-glucan synthase (Candida glabrata, UniProt F5BCZ9, F659V). Kind of test: Inhibition of Candida glabrata isolate 234 1,3-beta-D-glucan synthase wild type Fks1p/Fks2p F659V mutant. Set-up: species or system Nakaseomyces glabratus. Put shortly: (§1)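 Cells grown in YPD broth at 35°C with vigorous shaking to early stationary phase. Membrane protein extracted and glucan synthase partially purified by product entrapment. Filtration polymerization assay measured [3H]glucose incorporation into product, started by adding enzyme. Echinocandin serial dilutions spanned 0.01–10,000 ng/ml, with 1% DMSO controls for anidulafungin. IC50 from variable-slope sigmoidal fit.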

The nature of test [2]: Inhibition of Candida glabrata ATCC 90030 wild type 1,3-beta-D-glucan synthase. Also noted: species or system Nakaseomyces glabratus. The gist of the method: as §1
The nature of test [3]: Inhibition of Candida glabrata isolate 3168 wild type 1,3-beta-D-glucan synthase. Set-up: species or system Nakaseomyces glabratus. Put shortly:
as §1

Test [4] concerns the target 1,3-beta-glucan synthase component FKS1 (Candida glabrata, UniProt E2GKZ4, D632E). As to the kind of experiment: Inhibition of Candida glabrata isolate 3169 1,3-beta-D-glucan synthase Fks1p D632E mutant/wild type Fks2p. Set-up: species or system Nakaseomyces glabratus. Put shortly: as §1
Test [5] concerns Nakaseomyces glabratus. Kind of test: Antifungal activity against Candida glabrata isolate 42031 expressing wild type Fks1p and Fks2p D666E mutant by CLSI method. Type of test: functional. The gist of the method: (§2)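 Broth microdilution MIC per CLSI M27-A3 in RPMI 1640 medium without serum. Caspofungin and micafungin stocks in sterile water; anidulafungin stock in 100% DMSO; stocks kept at −86°C.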

For test [6], the target named is 1,3-beta-glucan synthase (Candida glabrata, UniProt F5BCZ9, W1375L). As to the kind of experiment: Inhibition of Candida glabrata isolate 5416 1,3-beta-D-glucan synthase wild type Fks1p/Fks2p W1375L mutant. Also noted: species or system Nakaseomyces glabratus. The gist of the method:
as §1

Test [7] relates to Nakaseomyces glabratus. As to the kind of experiment: Antifungal activity against Candida glabrata isolate 42971 expressing Fks1p D632Y mutant and Fks2p R1377STOP mutant by CLSI method in presence of 50% human serum. Type of test: functional. The gist of the method: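 Broth microdilution MIC per CLSI M27-A3 in RPMI 1640 supplemented with 50% serum. Caspofungin and micafungin stocks in sterile water; anidulafungin stock in 100% DMSO; stocks kept at −86°C.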

Test [8] has as its system Nakaseomyces glabratus. Kind of test: Antifungal activity against Candida glabrata isolate 42997 expressing Fks1p F625S mutant and wild type Fks2p by CLSI method. It is filed as functional. Put shortly: as §2
The target in test [9] is 1,3-beta-glucan synthase component FKS1 (Candida glabrata, UniProt E2GKZ4, F625S). As to the kind of experiment: Inhibition of Candida glabrata isolate 42997 1,3-beta-D-glucan synthase Fks1p F625S mutant/wild type Fks2p. Also noted: species or system Nakaseomyces glabratus. The gist of the method:
as §1

Test [10] concerns Nakaseomyces glabratus. As to the kind of experiment: Antifungal activity against Candida glabrata isolate 41400 expressing wild type Fks1p and Fks2p D666G mutant by CLSI method. It is filed as functional. Put shortly:
as §2

Test [11] deals with Nakaseomyces glabratus. Kind of test: Antifungal activity against Candida glabrata isolate 3169 expressing Fks1p D632E mutant and wild type Fks2p by CLSI method. Type of test: functional. The gist of the method: as §2
In test [12] the test system is Nakaseomyces glabratus. As to the kind of experiment: Antifungal activity against Candida glabrata isolate 234 expressing wild type Fks1p and Fks2p F659V mutant by CLSI method. It is filed as functional. Put shortly:
as §2

Test [13] relates to Nakaseomyces glabratus. Kind of test: Antifungal activity against Candida glabrata isolate 51916 expressing wild type Fks1p and Fks2p P667T mutant by CLSI method. It is filed as functional. Put shortly: as §2
For test [14], the system named is Nakaseomyces glabratus. Kind of test: Antifungal activity against Candida glabrata isolate 218 expressing wild type Fks1p and Fks2p by CLSI method. Type of test: functional. The gist of the method:
as §2

Test [15] deals with Nakaseomyces glabratus. As to the kind of experiment: Antifungal activity against Candida glabrata isolate 41026 expressing wild type Fks1p and Fks2p F659S mutant by CLSI method. It is filed as functional. Put shortly: as §2
Test [16] has as its system Nakaseomyces glabratus. Kind of test: Antifungal activity against Candida glabrata isolate 5847 expressing Fks1p S629P mutant and wild type Fks2p by CLSI method. Type of test: functional. The gist of the method: as §2

pIC50: −log10 of the molar value. ≈ marks a conversion by molar mass, not a printed value. Starred links: 1 amine or outer side, 2 acyl side, 3 side chain; linkers in the order of their positions; H or OH if unused. Positions of bridges follow the written chain, without caps; N, C: chain ends. Non-standard residues stand in square brackets, D forms with d. Residues, ends and D or L forms follow the SMILES beside them. *: point of attachment. hTyr(3S-OH,4S-OH,3'-OSO3H) = N[C@H](C(=O)O)[C@H](O)[C@@H](O)c1ccc(O)c(OS(=O)(=O)O)c1; pTerphenylCO(4''-OnC5H11) = CCCCCOc1ccc(-c2ccc(-c3ccc(C(=O)*)cc3)cc2)cc1; Orn(4R-OH,5R-OH) = O=C([C@H](C[C@@H](O)[C@@H](O)N[*:3])N[*:1])[*:2]; hTyr(3S-OH,4S-OH) = N[C@H](C(=O)O)[C@H](O)[C@@H](O)c1ccc(O)cc1; Pro(3S-OH,4S-Me) = C[C@H]1CN[C@H](C(=O)O)[C@H]1O; X1 = CCCCCOc1ccc(-c2cc(-c3ccc(C(=O)*)cc3)no2)cc1; Gln(3R-OH) = NC(=O)C[C@@H](O)[C@H](N)C(=O)O; Hyp = O=C(O)[C@@H]1C[C@@H](O)CN1

1,3-beta-glucan synthase (Candida glabrata, UniProt F5BCZ9, F659V), sequence (F5BCZ9 entry or part of it F659V): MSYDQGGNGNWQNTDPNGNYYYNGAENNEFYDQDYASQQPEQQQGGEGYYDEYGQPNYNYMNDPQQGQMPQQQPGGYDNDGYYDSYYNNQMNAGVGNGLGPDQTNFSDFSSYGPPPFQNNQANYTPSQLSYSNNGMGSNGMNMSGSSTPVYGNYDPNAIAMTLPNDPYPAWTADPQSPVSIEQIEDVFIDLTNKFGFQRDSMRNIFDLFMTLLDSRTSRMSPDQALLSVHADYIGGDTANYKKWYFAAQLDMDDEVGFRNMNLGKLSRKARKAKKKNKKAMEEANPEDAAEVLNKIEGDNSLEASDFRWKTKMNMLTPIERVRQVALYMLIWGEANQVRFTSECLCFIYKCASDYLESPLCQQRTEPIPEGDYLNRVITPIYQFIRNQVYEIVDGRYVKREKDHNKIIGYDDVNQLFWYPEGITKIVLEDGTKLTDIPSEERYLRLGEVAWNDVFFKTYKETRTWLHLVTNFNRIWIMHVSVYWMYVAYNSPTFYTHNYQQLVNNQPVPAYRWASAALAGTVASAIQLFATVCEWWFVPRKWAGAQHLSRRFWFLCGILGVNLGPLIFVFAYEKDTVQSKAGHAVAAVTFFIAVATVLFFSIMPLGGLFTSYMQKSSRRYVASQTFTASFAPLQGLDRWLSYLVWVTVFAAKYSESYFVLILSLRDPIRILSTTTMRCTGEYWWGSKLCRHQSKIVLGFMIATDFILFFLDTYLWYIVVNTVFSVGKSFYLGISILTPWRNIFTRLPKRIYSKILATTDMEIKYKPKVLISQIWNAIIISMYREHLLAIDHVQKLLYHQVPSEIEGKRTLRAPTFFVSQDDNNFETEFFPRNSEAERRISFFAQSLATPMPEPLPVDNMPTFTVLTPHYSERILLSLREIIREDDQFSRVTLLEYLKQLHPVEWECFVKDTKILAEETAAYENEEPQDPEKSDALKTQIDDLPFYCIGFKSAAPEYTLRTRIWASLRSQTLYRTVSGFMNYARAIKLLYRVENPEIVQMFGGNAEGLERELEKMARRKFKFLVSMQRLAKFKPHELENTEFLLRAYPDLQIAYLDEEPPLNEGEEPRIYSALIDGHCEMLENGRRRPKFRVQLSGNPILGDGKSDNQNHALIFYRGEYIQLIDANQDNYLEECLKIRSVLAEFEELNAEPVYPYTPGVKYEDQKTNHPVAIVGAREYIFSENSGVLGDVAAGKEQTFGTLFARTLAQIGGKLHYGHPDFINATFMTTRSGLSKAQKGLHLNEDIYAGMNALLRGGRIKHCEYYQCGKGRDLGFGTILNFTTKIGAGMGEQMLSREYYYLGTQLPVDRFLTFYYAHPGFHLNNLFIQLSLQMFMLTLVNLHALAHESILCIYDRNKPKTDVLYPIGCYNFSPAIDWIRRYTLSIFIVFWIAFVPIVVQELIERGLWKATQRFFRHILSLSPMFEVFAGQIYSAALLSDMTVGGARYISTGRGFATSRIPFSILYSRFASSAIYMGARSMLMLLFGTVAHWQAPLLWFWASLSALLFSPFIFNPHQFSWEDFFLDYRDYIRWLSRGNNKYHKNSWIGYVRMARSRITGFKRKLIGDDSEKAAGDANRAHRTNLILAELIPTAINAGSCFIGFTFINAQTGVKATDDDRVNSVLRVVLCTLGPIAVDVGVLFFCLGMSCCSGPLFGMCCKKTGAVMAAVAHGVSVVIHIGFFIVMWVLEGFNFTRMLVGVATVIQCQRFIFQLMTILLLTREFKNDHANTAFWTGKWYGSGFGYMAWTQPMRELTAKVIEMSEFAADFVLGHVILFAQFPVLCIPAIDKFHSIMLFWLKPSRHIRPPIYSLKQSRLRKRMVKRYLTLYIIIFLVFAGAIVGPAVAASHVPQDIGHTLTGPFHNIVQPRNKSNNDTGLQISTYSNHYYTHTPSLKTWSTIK
1,3-beta-glucan synthase component FKS1 (Candida glabrata, UniProt E2GKZ4, D632E), sequence (E2GKZ4 entry or part of it D632E): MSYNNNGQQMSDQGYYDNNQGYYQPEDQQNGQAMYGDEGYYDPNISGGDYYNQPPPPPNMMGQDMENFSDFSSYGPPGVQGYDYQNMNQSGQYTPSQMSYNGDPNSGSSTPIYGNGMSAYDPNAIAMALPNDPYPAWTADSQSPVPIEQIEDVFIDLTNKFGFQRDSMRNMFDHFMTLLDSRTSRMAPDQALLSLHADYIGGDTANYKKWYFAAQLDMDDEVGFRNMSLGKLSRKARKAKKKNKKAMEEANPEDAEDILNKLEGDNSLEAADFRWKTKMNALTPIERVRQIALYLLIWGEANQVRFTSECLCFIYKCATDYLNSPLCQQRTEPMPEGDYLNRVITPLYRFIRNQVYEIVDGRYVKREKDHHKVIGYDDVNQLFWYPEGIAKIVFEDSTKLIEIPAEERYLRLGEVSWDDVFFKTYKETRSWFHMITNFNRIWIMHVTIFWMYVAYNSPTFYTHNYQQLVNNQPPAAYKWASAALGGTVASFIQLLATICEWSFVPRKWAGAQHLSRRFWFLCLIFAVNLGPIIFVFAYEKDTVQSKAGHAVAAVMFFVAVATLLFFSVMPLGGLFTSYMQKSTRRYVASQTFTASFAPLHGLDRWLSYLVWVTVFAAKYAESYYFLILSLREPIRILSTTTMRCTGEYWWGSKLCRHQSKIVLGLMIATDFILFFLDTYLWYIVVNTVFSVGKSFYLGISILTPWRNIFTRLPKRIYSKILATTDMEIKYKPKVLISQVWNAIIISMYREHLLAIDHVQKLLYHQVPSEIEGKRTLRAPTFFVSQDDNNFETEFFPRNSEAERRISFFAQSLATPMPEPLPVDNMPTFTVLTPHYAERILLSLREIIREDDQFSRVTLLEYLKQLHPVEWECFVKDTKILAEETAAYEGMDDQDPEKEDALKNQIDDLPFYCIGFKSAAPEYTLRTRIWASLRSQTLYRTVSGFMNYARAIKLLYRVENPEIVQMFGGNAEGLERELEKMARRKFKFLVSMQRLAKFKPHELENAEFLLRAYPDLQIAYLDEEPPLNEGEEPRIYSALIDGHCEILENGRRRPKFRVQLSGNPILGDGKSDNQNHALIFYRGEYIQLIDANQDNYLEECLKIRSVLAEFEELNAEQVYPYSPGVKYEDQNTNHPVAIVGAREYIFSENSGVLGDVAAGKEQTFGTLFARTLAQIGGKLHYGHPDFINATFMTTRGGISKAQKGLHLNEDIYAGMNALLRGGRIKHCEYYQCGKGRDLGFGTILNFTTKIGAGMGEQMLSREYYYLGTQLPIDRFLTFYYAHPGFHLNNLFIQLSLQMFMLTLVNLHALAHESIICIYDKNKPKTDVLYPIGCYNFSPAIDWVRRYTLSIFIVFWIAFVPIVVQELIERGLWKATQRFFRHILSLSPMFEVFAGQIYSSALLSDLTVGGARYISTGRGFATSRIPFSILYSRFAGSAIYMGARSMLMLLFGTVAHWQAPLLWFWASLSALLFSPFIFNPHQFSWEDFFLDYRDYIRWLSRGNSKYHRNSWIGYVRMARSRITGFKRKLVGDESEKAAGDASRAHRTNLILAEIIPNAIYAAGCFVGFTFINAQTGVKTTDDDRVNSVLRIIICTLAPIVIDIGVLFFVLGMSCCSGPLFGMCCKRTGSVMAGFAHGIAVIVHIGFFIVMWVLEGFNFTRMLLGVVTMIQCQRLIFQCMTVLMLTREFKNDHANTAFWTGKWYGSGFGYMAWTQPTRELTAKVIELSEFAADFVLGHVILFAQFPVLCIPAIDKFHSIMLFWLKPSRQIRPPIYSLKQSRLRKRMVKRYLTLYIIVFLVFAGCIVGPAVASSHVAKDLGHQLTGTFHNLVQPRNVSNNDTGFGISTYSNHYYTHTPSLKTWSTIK

With `CCCCCOc1ccc(-c2ccc(-c3ccc(C(=O)N[C@H]4C[C@@H](O)[C@@H](O)NC(=O)[C@@H]5[C@@H](O)[C@@H](C)CN5C(=O)[C@H]([C@@H](C)O)NC(=O)[C@H]([C@H](O)[C@@H](O)c5ccc(O)cc5)NC(=O)[C@@H]5C[C@@H](O)CN5C(=O)[C@H]([C@@H](C)O)NC4=O)cc3)cc2)cc1` [ANIDULAFUNGIN] ({pTerphenylCO(4''-OnC5H11)}-[Orn(4R-OH,5R-OH)]T[Hyp][hTyr(3S-OH,4S-OH)]T[Pro(3S-OH,4S-Me)]; lactam 1-C), the pIC50 against 1,3-beta-glucan synthase [1] was 7.12; in test [4], 6.88; on 1,3-beta-glucan synthase [6], 7.13; in test [9] it was 7.01. Besides, the IC50 in [2] came out at 1.91 ng/mL (≈ 0.00168 µM); in test [3] it was 1.58 ng/mL (≈ 0.00139 µM). The MIC came out at 1 µg/mL (≈ 0.877 µM) with Nakaseomyces glabratus [5]; 8 µg/mL with Nakaseomyces glabratus [7]; 2 µg/mL (≈ 1.75 µM) in the test on Nakaseomyces glabratus [8]; 2 µg/mL (≈ 1.75 µM) in the test on Nakaseomyces glabratus [10]; 2 µg/mL (≈ 1.75 µM) against Nakaseomyces glabratus [11]; 1 µg/mL (≈ 0.877 µM) in the test on Nakaseomyces glabratus [12]. The MIC in the test with Nakaseomyces glabratus [13] is 1.59 µg/mL (≈ 1.39 µM); in the test with Nakaseomyces glabratus [14], 0.06 µg/mL (≈ 0.0526 µM); in the test with Nakaseomyces glabratus [15], 4 µg/mL (≈ 3.51 µM); in the test with Nakaseomyces glabratus [16], 4 µg/mL (≈ 3.51 µM).
For `CC[C@H](C)C[C@H](C)CCCCCCCCC(=O)N[C@H]1C[C@@H](O)[C@@H](NCCN)NC(=O)[C@@H]2[C@@H](O)CCN2C(=O)[C@H]([C@H](O)CCN)NC(=O)[C@H]([C@H](O)[C@@H](O)c2ccc(O)cc2)NC(=O)[C@@H]2C[C@@H](O)CN2C(=O)[C@H]([C@@H](C)O)NC1=O` [CASPOFUNGIN], the pIC50 at 1,3-beta-glucan synthase [1] was 6.98; in test [4], 6.11; against 1,3-beta-glucan synthase [6], 6.25; in test [9], 6.20. Besides, the half-inhibitory concentration (IC50) in test [2] amounted to 1.92 ng/mL (≈ 0.00176 µM); in test [3] it was 1.79 ng/mL (≈ 0.00164 µM). Moreover, the MIC with Nakaseomyces glabratus [5] is 4 µg/mL (≈ 3.66 µM); with Nakaseomyces glabratus [7] it was 8 µg/mL; in the test with Nakaseomyces glabratus [8] it was 8 µg/mL (≈ 7.32 µM); against Nakaseomyces glabratus [10] it was 4 µg/mL (≈ 3.66 µM); in the test on Nakaseomyces glabratus [11], 2.52 µg/mL (≈ 2.3 µM); with Nakaseomyces glabratus [12] it was 4 µg/mL (≈ 3.66 µM). For the same compound, the MIC against Nakaseomyces glabratus [13] stood at 2 µg/mL (≈ 1.83 µM); in the test with Nakaseomyces glabratus [14], 0.12 µg/mL (≈ 0.11 µM); in the test on Nakaseomyces glabratus [15], 16 µg/mL (≈ 14.6 µM); with Nakaseomyces glabratus [16] it was 8 µg/mL (≈ 7.32 µM).
Consider `CCCCCOc1ccc(-c2cc(-c3ccc(C(=O)N[C@H]4C[C@@H](O)[C@@H](O)NC(=O)[C@@H]5[C@@H](O)[C@@H](C)CN5C(=O)[C@H]([C@H](O)CC(N)=O)NC(=O)[C@H]([C@H](O)[C@@H](O)c5ccc(O)c(OS(=O)(=O)O)c5)NC(=O)[C@@H]5C[C@@H](O)CN5C(=O)[C@H]([C@@H](C)O)NC4=O)cc3)no2)cc1` [MICAFUNGIN] (X1-[Orn(4R-OH,5R-OH)]T[Hyp][hTyr(3S-OH,4S-OH,3'-OSO3H)][Gln(3R-OH)][Pro(3S-OH,4S-Me)]; lactam 1-C), for which the pIC50 is 7.05 at 1,3-beta-glucan synthase [1], 6.46 in [4], 7.40 against 1,3-beta-glucan synthase [6] and 7.00 in [9]. Moreover, the IC50 in test [2] was found to be 0.71 ng/mL (≈ 0.000559 µM); in test [3] it was 1.29 ng/mL (≈ 0.00102 µM). Also, the MIC with Nakaseomyces glabratus [5] came out at 0.25 µg/mL (≈ 0.197 µM); in the test with Nakaseomyces glabratus [7], 8 µg/mL; against Nakaseomyces glabratus [8] it was 0.5 µg/mL (≈ 0.394 µM); against Nakaseomyces glabratus [10], 0.12 µg/mL (≈ 0.0945 µM); with Nakaseomyces glabratus [11] it was 2.52 µg/mL (≈ 1.98 µM); with Nakaseomyces glabratus [12], 1 µg/mL (≈ 0.787 µM). The MIC against Nakaseomyces glabratus [13] was 0.4 µg/mL (≈ 0.315 µM); with Nakaseomyces glabratus [14], 0.12 µg/mL (≈ 0.0945 µM); in the test with Nakaseomyces glabratus [15], 4 µg/mL (≈ 3.15 µM); in the test on Nakaseomyces glabratus [16], 2 µg/mL (≈ 1.57 µM).
